In ChEMBL document CHEMBL2034856, “Synthesis and evaluation of 11β-(4-substituted phenyl) estradiol analogs: transition from estrogen receptor agonists to antagonists” (Bioorg Med Chem, 2012):

Key:
[1] = biological target: T1, Estrogen receptor (Bos taurus) (UniProt P49884); assay: Displacement of [3H]estradiol from calf cytosolic ER relative to estradiol
T1 sequence (whole entry): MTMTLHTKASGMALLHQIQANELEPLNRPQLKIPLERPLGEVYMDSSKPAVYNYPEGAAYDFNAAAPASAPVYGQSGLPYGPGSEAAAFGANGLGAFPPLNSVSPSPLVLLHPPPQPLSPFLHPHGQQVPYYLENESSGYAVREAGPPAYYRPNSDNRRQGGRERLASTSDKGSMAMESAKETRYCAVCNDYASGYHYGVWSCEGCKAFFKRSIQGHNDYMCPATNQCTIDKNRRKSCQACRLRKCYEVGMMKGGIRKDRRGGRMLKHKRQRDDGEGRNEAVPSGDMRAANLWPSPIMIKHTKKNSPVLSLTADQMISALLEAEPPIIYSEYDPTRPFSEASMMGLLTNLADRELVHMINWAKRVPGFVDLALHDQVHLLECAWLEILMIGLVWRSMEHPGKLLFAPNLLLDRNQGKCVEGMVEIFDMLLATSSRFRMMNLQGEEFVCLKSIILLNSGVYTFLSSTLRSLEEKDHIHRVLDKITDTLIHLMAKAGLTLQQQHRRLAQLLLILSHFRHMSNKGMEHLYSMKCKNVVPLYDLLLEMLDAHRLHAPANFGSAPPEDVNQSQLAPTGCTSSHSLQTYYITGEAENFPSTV

[2] = biological target: Estrogen receptor beta (Homo sapiens) (UniProt Q92731); assay: Displacement of [3H]estradiol from human ERbeta LBD expressed in Escherichia coli
[3] = biological target: T2, Estrogen receptor (Homo sapiens) (UniProt P03372); assay: Agonist activity at Estrogen receptor expressed in human Ishikawa cells assessed as induction of alkaline phosphatase after 3 days by spectrophotometry relative to estradiol; assay type: functional, cell-based
T2 sequence (whole entry): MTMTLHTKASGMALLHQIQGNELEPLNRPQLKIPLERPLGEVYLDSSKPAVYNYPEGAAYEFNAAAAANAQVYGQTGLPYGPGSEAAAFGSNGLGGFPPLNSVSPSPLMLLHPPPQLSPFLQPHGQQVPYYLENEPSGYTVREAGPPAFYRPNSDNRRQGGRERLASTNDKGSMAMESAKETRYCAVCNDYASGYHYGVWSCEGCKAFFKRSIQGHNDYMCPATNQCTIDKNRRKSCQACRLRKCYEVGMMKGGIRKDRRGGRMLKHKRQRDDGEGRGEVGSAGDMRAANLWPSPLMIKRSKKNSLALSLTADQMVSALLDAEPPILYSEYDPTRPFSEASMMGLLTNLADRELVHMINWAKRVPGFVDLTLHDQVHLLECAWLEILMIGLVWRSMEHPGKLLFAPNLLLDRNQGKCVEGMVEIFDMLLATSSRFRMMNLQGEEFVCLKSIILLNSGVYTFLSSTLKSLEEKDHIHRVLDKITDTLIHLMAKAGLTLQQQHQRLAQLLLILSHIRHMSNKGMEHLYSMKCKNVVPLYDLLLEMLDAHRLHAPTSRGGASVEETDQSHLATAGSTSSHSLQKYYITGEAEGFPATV
In short: (§1)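 Ishikawa endometrial adenocarcinoma cells were grown in phenol red-free medium with charcoal-stripped bovine serum, with steroids across at least 6 orders of magnitude, for 3 days. Cells were then washed and freeze-thawed, and alkaline phosphatase was read kinetically as p-nitrophenol at 405 nm from 5 mM p-nitrophenyl phosphate at pH 9.8. RSA is the ratio of 1/EC50 versus E2 ×100, from curve fitting. At least 3 experiments were run in duplicate.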

[4] = biological target: T2, Estrogen receptor (Homo sapiens); assay: Mixed agonist and antagonist activity at Estrogen receptor expressed in human Ishikawa cells assessed as induction of alkaline phosphatase after 3 days by spectrophotometry relative to estradiol; assay type: functional, cell-based; set-up: scale not given: the % may be the effect or the level left; in short: as §1
Estrogen receptor = biological target: T3, Estrogen receptor (Homo sapiens, UniProt P03372); assay: Antagonist activity at Estrogen receptor expressed in human Ishikawa cells assessed as inhibition of estradiol-induced increase in alkaline phosphatase after 3 days by spectrophotometry; assay type: functional, cell-based
T3 sequence (P03372 whole entry): T2 sequence (whole entry)
In short: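 Ishikawa cells were grown in phenol red-free, charcoal-stripped bovine serum medium. Compounds at 10−6 to 10−12 M were tested against 10−9 M E2 for 3 days. Ki came from curve fitting. At least 3 experiments were run in duplicate.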

Estrogen receptor beta (Homo sapiens), sequence (Q92731 whole entry, the tested form may be a part): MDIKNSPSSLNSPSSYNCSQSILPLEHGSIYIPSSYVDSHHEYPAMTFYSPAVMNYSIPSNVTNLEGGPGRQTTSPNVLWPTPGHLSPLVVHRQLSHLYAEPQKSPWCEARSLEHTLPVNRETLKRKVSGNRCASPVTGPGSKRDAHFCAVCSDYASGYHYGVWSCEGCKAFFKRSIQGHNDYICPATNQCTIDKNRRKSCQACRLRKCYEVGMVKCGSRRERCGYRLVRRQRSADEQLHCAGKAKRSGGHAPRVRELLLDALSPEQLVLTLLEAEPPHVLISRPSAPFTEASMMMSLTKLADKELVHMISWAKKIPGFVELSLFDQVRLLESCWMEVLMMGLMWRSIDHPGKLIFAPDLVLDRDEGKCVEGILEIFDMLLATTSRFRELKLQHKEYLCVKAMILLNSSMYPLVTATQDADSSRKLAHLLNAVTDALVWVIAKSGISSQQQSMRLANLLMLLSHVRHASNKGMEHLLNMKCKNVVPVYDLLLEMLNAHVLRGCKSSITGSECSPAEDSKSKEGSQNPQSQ

SMILES	RBA [2] [%]	RSA [3] [%]	further results
N#CC(=C(c1ccc(O)cc1)c1ccc(O)cc1)c1ccc(O)cc1	–	–	RBA [1]: 166%
COc1ccc(/C(=C(/C#N)c2ccc(O)cc2)c2ccc(O)cc2)cc1	–	–	RBA [1]: 17%
CN(C)CCOc1ccc([C@H]2C[C@]3(C)[C@@H](O)CC[C@H]3[C@@H]3CCc4cc(O)ccc4[C@H]32)cc1	17	–	–
CO[C@H]1C[C@]2(C)[C@@H](O)CC[C@H]2[C@@H]2CCc3cc(O)ccc3[C@H]21	–	76	–
C[C@]12C[C@H](c3ccc(O)cc3)[C@@H]3c4ccc(O)cc4CC[C@H]3[C@@H]1CC[C@@H]2O	41	17	–
COc1ccc([C@H]2C[C@]3(C)[C@@H](O)CC[C@H]3[C@@H]3CCc4cc(O)ccc4[C@H]32)cc1	–	–	Activity [4]: 35%
C=C[C@H]1C[C@]2(C)[C@@H](O)CC[C@H]2[C@@H]2CCc3cc(O)ccc3[C@H]21	–	70	–
C[C@]12C[C@H](c3ccc(OCCCCCS(=O)(=O)C(F)(F)C(F)(F)F)cc3)[C@@H]3c4ccc(O)cc4CC[C@H]3[C@@H]1CC[C@@H]2O	27	–	Ki (Estrogen receptor): 5.3 nM
C[C@]12C[C@H](c3ccc(OCCOCCOCCn4cc(CNC5=CC(=O)c6ccccc6C5=O)nn4)cc3)[C@@H]3c4ccc(O)cc4CC[C@H]3[C@@H]1CC[C@@H]2O	–	–	Ki (Estrogen receptor): 1.1 nM
